Measured values taken from ChEMBL document CHEMBL1138767, “Macrocyclic inhibitors for peptide deformylase: a structure-activity relationship study of the ring size” (J Med Chem, 2004).
Converted amounts (≈) assume the structure as drawn.

Columns and labels:
Bacillus subtilis = experiment: The compound was tested in vitro for antibacterial activity against Bacillus subtilis
Staphylococcus aureus = experiment: The compound was tested in vitro for antibacterial activity against Staphylococcus aureus (ATCC 29213); format: functional
In short: (§1)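 Broth microdilution per NCCLS M7-A5 in cation-adjusted Mueller–Hinton broth; 5% lysed horse blood added for streptococci, Haemophilus Test Medium for Haemophilus. Inoculum ~5 × 10^5 CFU/mL from 16–20 h plate cultures. Twofold dilutions, final 0.03–32 µg/mL. Incubated 16–20 h at 35–37 °C (Haemophilus and Streptococcus: 24 h, 5% CO2). MIC is the lowest concentration with no visible growth, read visually.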

[1] = target: Matrix metalloproteinase-9 (Homo sapiens) (UniProt P14780); experiment: Inhibition of MMP-9 (matrix metalloprotease) at 10 uM
In short: (§2)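 Human MMP-1, -2, -3 or -9 (0.10 µg, added last to start the reaction) in 100 mM Tris, 100 mM NaCl, 10 mM CaCl2, 0.04% Brij-35. Contained 15 µM fluorogenic peptide substrate (Mca-P-K-G-Dpa-A-R-NH2 for MMP-1/-2) and inhibitor at 0, 1 or 10 µM. Remaining activity monitored continuously by fluorescence, excitation 320 nm, emission 405 nm.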

[2] = target: 72 kDa type IV collagenase (Homo sapiens) (UniProt P08253); experiment: Inhibition of MMP-2 (matrix metalloprotease) at 10 uM
In short: as §2

Escherichia coli = experiment: The compound was tested in vitro for antibacterial activity against Escherichia coli; format: functional
In short: as §1

[3] = target: Stromelysin-1 (Homo sapiens) (UniProt P08254); experiment: Inhibition of MMP-3 (matrix metalloprotease) at 1 uM
In short: as §2

Moraxella catarrhalis = experiment: The compound was tested in vitro for antibacterial activity against Moraxella catarrhalis (ATCC 37054); format: functional
In short: as §1

Streptococcus pneumoniae [4] = experiment: The compound was tested in vitro for antibacterial activity against Streptococcus pneumoniae (ATCC 6301); format: functional
In short: as §1

Streptococcus pneumoniae [5] = experiment: The compound was tested in vitro for antibacterial activity against Streptococcus pneumoniae (ATCC 49619); format: functional
In short: as §1

[6] = target: T1, Interstitial collagenase (Homo sapiens) (UniProt P03956); experiment: Inhibition of MMP-1 (matrix metalloprotease) at 10 uM
T1 sequence (whole entry): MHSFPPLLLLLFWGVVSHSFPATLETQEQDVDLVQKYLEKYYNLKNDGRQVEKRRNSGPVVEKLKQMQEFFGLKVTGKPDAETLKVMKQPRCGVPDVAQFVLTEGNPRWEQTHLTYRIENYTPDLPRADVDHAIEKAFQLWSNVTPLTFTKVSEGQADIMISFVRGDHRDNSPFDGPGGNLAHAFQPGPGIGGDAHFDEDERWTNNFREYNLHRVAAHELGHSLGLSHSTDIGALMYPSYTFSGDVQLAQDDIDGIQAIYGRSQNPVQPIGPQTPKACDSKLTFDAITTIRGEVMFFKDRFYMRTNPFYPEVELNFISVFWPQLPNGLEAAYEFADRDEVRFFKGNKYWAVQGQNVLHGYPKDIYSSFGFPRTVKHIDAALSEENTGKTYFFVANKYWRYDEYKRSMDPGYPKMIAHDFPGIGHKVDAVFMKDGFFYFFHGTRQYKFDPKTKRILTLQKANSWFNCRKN
In short: as §2

[7] = target: Matrix metalloproteinase-9 (Homo sapiens) (UniProt P14780); experiment: Inhibition of MMP-9 (matrix metalloprotease) at 1 uM
In short: as §2

Peptide deformylase [8] = target: T2, Peptide deformylase (Escherichia coli, UniProt Q9JN24); experiment: Inhibitory effect against Escherichia coli peptide deformylase (PDF) by AAP assay
T2 sequence (Q9JN24 whole entry): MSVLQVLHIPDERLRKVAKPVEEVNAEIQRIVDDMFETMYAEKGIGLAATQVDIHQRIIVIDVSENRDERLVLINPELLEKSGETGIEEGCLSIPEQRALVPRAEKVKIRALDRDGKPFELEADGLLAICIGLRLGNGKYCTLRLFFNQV
In short: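 E. coli PDF (Co(II) cofactor) 8 nM preincubated with 0–300 nM inhibitor 2 h on ice in 50 mM Hepes pH 7.0, 150 mM NaCl, 100 μM BSA. Reaction started at room temperature with 80 μM f-ML-pNA for 10 min, heat-quenched at 95 °C, then coupled with AAP. A405 measured, no-PDF background subtracted, conversion <20%. K_I* from Michaelis–Menten fit.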

Haemophilus influenzae = experiment: The compound was tested in vitro for antibacterial activity against Haemophilus influenzae (ATCC 31517); format: functional
In short: as §1

Enterococcus faecalis = experiment: The compound was tested in vitro for antibacterial activity against Enterococcus faecalis(ATCC 29212); format: functional
In short: as §1

Streptococcus pneumoniae [9] = experiment: The compound was tested in vitro for antibacterial activity against Streptococcus pneumoniae (ATCC 6303); format: functional
In short: as §1

[10] = target: T1, Interstitial collagenase (Homo sapiens); experiment: Inhibition of MMP-1 (matrix metalloprotease) at 1 uM
In short: as §2

[11] = target: T3, Peptide deformylase (Escherichia coli) (UniProt Q9JN24); experiment: Inhibition constant against Escherichia coli Peptide deformylase (PDF)
T3 sequence (whole entry): T2 sequence (Q9JN24 whole entry)

[12] = target: T3, Peptide deformylase (Escherichia coli); experiment: The inhibition constant was measured against Escherichia coli PDF (Peptide deformylase) by diluting a preformed EI* complex into a assay buffer containing f-Met-Lys-AMC and DPPI
In short: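 E. coli PDF (Co(II) form) at 40–160 nM and inhibitor at 80–200 nM, preincubated 2 h on ice in 50 mM Hepes pH 7.0, 10 mM NaCl, 5 mM DTT with 100 µM BSA. Then diluted 10-fold into the same buffer with 270 µM f-Met-Lys-AMC and 0.1 U DPPI. Recovery of activity followed continuously at 360 nm; k6 taken from progress curves.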

[13] = target: Stromelysin-1 (Homo sapiens) (UniProt P08254); experiment: Inhibition of MMP-3 (matrix metalloprotease) at 10 uM
In short: as §2

[14] = target: 72 kDa type IV collagenase (Homo sapiens) (UniProt P08253); experiment: Inhibition of MMP-2 (matrix metalloprotease) at 1 uM
In short: as §2

Peptide deformylase [15] = target: T2, Peptide deformylase; experiment: Inhibitory effect against Escherichia coli peptide deformylase (PDF) by DPPI assay
In short: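 E. coli PDF (Co(II) cofactor) assayed continuously at room temperature in 50 mM Hepes, 10 mM NaCl, 5 mM DTT, pH 7.0. Read at 360 nm, initial rates from <30 s, no-PDF background subtracted. K_I from Michaelis–Menten fit.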

Sequence of Stromelysin-1 (Homo sapiens) (P08254 100-477 limits assumed): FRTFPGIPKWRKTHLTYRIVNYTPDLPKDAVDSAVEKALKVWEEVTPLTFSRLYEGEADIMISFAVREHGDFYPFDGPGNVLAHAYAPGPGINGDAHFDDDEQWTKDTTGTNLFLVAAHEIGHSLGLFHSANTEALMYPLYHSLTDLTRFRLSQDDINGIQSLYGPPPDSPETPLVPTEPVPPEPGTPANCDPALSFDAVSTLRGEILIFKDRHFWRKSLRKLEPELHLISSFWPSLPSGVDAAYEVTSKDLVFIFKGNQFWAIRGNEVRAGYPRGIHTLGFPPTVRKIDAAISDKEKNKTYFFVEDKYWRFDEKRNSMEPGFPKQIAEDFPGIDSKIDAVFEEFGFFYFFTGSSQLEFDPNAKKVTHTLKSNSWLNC
Sequence of 72 kDa type IV collagenase (Homo sapiens) (P08253 110-660 limits assumed): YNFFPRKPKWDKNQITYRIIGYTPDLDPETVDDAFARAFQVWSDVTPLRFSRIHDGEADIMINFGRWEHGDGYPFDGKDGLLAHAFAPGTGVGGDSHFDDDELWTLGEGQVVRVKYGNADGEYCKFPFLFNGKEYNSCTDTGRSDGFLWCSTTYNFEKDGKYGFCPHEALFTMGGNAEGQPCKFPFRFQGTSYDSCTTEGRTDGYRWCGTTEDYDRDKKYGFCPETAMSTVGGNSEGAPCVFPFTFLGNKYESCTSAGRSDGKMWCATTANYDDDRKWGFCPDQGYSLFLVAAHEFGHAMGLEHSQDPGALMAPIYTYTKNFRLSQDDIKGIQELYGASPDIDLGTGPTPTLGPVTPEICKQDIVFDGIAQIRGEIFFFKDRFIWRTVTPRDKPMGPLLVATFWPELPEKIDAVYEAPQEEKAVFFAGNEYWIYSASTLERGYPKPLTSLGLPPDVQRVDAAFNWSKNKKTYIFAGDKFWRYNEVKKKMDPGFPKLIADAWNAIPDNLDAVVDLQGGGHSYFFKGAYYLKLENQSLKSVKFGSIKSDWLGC
Sequence of Matrix metalloproteinase-9 (Homo sapiens) (P14780 whole entry): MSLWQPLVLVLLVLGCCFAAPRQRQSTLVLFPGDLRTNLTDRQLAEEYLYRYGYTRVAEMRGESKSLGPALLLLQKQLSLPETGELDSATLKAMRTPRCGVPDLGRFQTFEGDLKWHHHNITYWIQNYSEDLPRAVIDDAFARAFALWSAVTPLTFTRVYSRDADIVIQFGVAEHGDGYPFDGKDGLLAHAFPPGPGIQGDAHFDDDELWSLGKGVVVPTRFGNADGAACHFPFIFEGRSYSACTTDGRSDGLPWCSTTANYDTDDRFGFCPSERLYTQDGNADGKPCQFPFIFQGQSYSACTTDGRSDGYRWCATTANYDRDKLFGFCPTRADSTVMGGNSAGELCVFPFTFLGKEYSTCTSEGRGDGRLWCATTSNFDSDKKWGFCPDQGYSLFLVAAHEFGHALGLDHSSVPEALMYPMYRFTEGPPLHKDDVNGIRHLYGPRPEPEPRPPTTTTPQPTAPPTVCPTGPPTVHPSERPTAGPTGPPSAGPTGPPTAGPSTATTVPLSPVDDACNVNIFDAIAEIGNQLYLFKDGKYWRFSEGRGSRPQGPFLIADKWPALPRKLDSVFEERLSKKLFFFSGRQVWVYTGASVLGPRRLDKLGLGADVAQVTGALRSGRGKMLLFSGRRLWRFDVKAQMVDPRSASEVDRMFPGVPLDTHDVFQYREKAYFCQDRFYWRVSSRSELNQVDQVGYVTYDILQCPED

NCCCC[C@@H]1NC(=O)[C@@H](CN(O)C=O)CCCCCCCCCCCCCCNC1=O
MIC90 (Bacillus subtilis): > 32 µg/mL | MIC90 (Staphylococcus aureus): 32 µg/mL (≈ 70.4 µM) | inhibition [1]: 5% | inhibition [2]: 15% | MIC90 (Escherichia coli): > 32 µg/mL | inhibition [3]: 0% | MIC90 (Moraxella catarrhalis): 1 µg/mL (≈ 2.2 µM) | MIC90 (Streptococcus pneumoniae [4]): > 32 µg/mL | MIC90 (Streptococcus pneumoniae [5]): > 32 µg/mL | inhibition [6]: 7% | inhibition [7]: 4% | Ki (Peptide deformylase [8]; read-out: Ki): 0.036 µM | MIC90 (Haemophilus influenzae): 32 µg/mL (≈ 70.4 µM) | MIC90 (Enterococcus faecalis): 32 µg/mL (≈ 70.4 µM) | MIC90 (Streptococcus pneumoniae [9]): > 32 µg/mL | inhibition [10]: 1% | K5 [11]: 0.11 min⁻¹ | K6 [12]: 0.018 min⁻¹ | inhibition [13]: 6% | inhibition [14]: 6%

CC(C)(C)[C@@H]1NC(=O)[C@@H](CN(O)C=O)CCCCCCCCNC1=O
MIC90 (Bacillus subtilis): 1.4 µg/mL (≈ 3.94 µM) | inhibition [1]: 11% | inhibition [2]: 15% | MIC90 (Escherichia coli): > 24 µg/mL | inhibition [3]: 3% | inhibition [6]: 1% | inhibition [7]: 8% | Ki (Peptide deformylase [8]; read-out: Ki): 0.0137 µM | Ki (Peptide deformylase [15]): 0.063 µM | inhibition [10]: 0% | K5 [11]: 0.02 min⁻¹ | K6 [12]: 0.0061 min⁻¹ | inhibition [13]: 20% | inhibition [14]: 10%

CCCC[C@H](CN(O)C=O)C(=O)N[C@H](C(=O)N(C)C)C(C)(C)C
Ki (Peptide deformylase [8]): No Slow-Binding Behaviour | Ki (Peptide deformylase [15]): 0.011 µM | K5 [11]: No Slow-Binding Behaviour | K6 [12]: No Slow-Binding Behaviour

CCCC[C@H](CN(O)C=O)C(=O)N[C@@H](CCCCN)C(=O)Nc1ccccc1
inhibition [1]: 89% | inhibition [2]: 55% | inhibition [3]: 68% | inhibition [6]: 97% | inhibition [7]: 54% | Ki (Peptide deformylase [8]): No Slow-Binding Behaviour | Ki (Peptide deformylase [15]): 0.023 µM | inhibition [10]: 50% | K5 [11]: No Slow-Binding Behaviour | K6 [12]: No Slow-Binding Behaviour | inhibition [13]: 73% | inhibition [14]: 34%

NCCCC[C@@H]1NC(=O)[C@@H](CN(O)C=O)CCCCCCCCCNC1=O
MIC90 (Bacillus subtilis): ~8 µg/mL (≈ 20.8 µM) | MIC90 (Escherichia coli): 4 µg/mL (≈ 10.4 µM) | Ki (Peptide deformylase [8]; read-out: Ki): 0.003 µM | Ki (Peptide deformylase [15]): 0.092 µM | K5 [11]: 0.12 min⁻¹ | K6 [12]: 0.0042 min⁻¹

CCCCCCNC(=O)[C@H](CCCCN)NC(=O)[C@H](CCCCC)CN(O)C=O
inhibition [1]: 94% | inhibition [2]: 98% | inhibition [3]: 81% | inhibition [6]: 100% | inhibition [7]: 61% | Ki (Peptide deformylase [8]): No Slow-Binding Behaviour | inhibition [10]: 50% | K5 [11]: No Slow-Binding Behaviour | K6 [12]: No Slow-Binding Behaviour | inhibition [13]: 99% | inhibition [14]: 73%

CC(C)(C)[C@@H]1NC(=O)[C@@H](CN(O)C=O)CCCCCCCCCCNC1=O
MIC90 (Bacillus subtilis): 0.2 µg/mL (≈ 0.521 µM) | MIC90 (Escherichia coli): > 12 µg/mL | Ki (Peptide deformylase [8]; read-out: Ki): 0.00023 µM | Ki (Peptide deformylase [15]): 0.096 µM | K5 [11]: 1.6 min⁻¹ | K6 [12]: 0.0037 min⁻¹

CC(C)(C)[C@@H]1NC(=O)[C@@H](CN(O)C=O)CCCCCCCCCCCNC1=O
MIC90 (Bacillus subtilis): 0.08 µg/mL (≈ 0.201 µM) | MIC90 (Escherichia coli): > 24 µg/mL | Ki (Peptide deformylase [8]; read-out: Ki): 0.00022 µM | Ki (Peptide deformylase [15]): 0.077 µM | K5 [11]: 0.5 min⁻¹ | K6 [12]: 0.0015 min⁻¹

CC(C)(C)[C@@H]1NC(=O)[C@@H](CN(O)C=O)CCCCCCCCCCCCCCNC1=O
MIC90 (Bacillus subtilis): ~16 µg/mL (≈ 36.4 µM) | MIC90 (Staphylococcus aureus): > 32 µg/mL | inhibition [1]: 6% | inhibition [2]: 0% | MIC90 (Escherichia coli): > 24 µg/mL | inhibition [3]: 3% | MIC90 (Moraxella catarrhalis): < 0.03 µg/mL | MIC90 (Streptococcus pneumoniae [4]): 8 µg/mL (≈ 18.2 µM) | MIC90 (Streptococcus pneumoniae [5]): 8 µg/mL (≈ 18.2 µM) | inhibition [6]: 8% | inhibition [7]: 4% | Ki (Peptide deformylase [8]; read-out: Ki): 0.025 µM | MIC90 (Haemophilus influenzae): > 32 µg/mL | MIC90 (Enterococcus faecalis): > 32 µg/mL | MIC90 (Streptococcus pneumoniae [9]): 4 µg/mL (≈ 9.1 µM) | inhibition [10]: 7% | K5 [11]: 1 min⁻¹ | K6 [12]: 0.01 min⁻¹ | inhibition [13]: 4% | inhibition [14]: 0%

CC(=O)NCCCC[C@@H]1NC(=O)[C@@H](CN(O)C=O)CCCCCCCCCNC1=O
inhibition [1]: 8% | inhibition [2]: 20% | inhibition [3]: 0% | inhibition [6]: 13% | inhibition [7]: 8% | Ki (Peptide deformylase [8]; read-out: Ki): 0.012 µM | Ki (Peptide deformylase [15]): 0.71 µM | inhibition [10]: 3% | K5 [11]: 0.28 min⁻¹ | K6 [12]: 0.0048 min⁻¹ | inhibition [13]: 8% | inhibition [14]: 17%

CC(C)(C)[C@@H]1NC(=O)[C@@H](CN(O)C=O)CCCCCCCCCNC1=O
MIC90 (Bacillus subtilis): 0.7 µg/mL (≈ 1.89 µM) | MIC90 (Staphylococcus aureus): 16 µg/mL (≈ 43.3 µM) | inhibition [1]: 9% | inhibition [2]: 8% | inhibition [3]: 3% | MIC90 (Moraxella catarrhalis): 0.62 µg/mL (≈ 1.68 µM) | MIC90 (Streptococcus pneumoniae [4]): 4 µg/mL (≈ 10.8 µM) | MIC90 (Streptococcus pneumoniae [5]): 4 µg/mL (≈ 10.8 µM) | inhibition [6]: 14% | inhibition [7]: 5% | Ki (Peptide deformylase [8]; read-out: Ki): 0.00033 µM | MIC90 (Haemophilus influenzae): 0.5 µg/mL (≈ 1.35 µM) | MIC90 (Enterococcus faecalis): > 32 µg/mL | Ki (Peptide deformylase [15]): 0.109 µM | MIC90 (Streptococcus pneumoniae [9]): 2 µg/mL (≈ 5.41 µM) | inhibition [10]: 7% | K5 [11]: 1.2 min⁻¹ | K6 [12]: 0.0038 min⁻¹ | inhibition [13]: 9% | inhibition [14]: 4%
